≈ marks a conversion by molar mass, not a printed value.
Experiments:
Staphylococcus aureus [1] = assay: Antibacterial activity against Staphylococcus aureus ATCC 29213 assessed as bacterial growth inhibition incubated for 18 to 24 hrs by broth microdilution method; assay type: functional; details: time 18-24 hrs
Outline: (§1)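 CLSI broth microdilution. Overnight starter cultures (single colony, MHBII, 37 °C, shaking 18–24 h) were diluted by OD600 to 10^6 CFU/mL in MHBII. Two-fold dilutions from […] were made from 10 mg/mL DMSO stocks, then incubated 37 °C for 18-24 h. The MIC was the lowest concentration with no visible growth. Three independent runs, duplicate samples.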

Staphylococcus aureus [2] = assay: Synergistic antibacterial activity against Staphylococcus aureus ATCC 29213 assessed as bacterial growth inhibition incubated for 24 hrs in presence of (S)-8''-Bromo-1-ethyl-1'-methyl-2,12''-dioxo-12''H-dispiro[indoline-3,4'-pyrrolidine-2',6''-indolo[2,1-b]quinazoline]-3',3'-dicarbonitrile by checkerboard assay; assay type: functional
Outline: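 Checkerboard in 96-well plates: two-fold serial dilutions, one agent along abscissa, partner antibiotic along ordinate. Wells received ~10⁵ CFU/mL S. aureus ATCC 29213 in MHBII. Incubation 37 °C, 24 h. ΣFIC = FIC A + FIC B, each FIC being combination MIC divided by MIC alone.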

Staphylococcus aureus [3] = assay: Antibacterial activity against vancomycin resistant Staphylococcus aureus […] 4 assessed as bacterial growth inhibition incubated for 18 to 24 hrs by broth microdilution method; assay type: functional; details: time 18-24 hrs
Outline: (§2)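 CLSI broth microdilution in MHBII; overnight starter cultures (single MHA colony, 37 °C, shaking) adjusted by OD600 to 10^6 CFU/mL. Compounds from DMSO stocks (10 mg/mL), two-fold series 64–0.5 mg/L. Incubation 37 °C, 18-24 h. MIC = lowest concentration with no visible growth. Three independent determinations, each in duplicate.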

Staphylococcus aureus [4] = assay: Antibacterial activity against methicillin resistant Staphylococcus aureus NRS 129 assessed as bacterial growth inhibition incubated for 18 to 24 hrs by broth microdilution method; assay type: functional; details: time 18-24 hrs; outline: as §2
Staphylococcus aureus [5] = assay: Antibacterial activity against vancomycin resistant Staphylococcus aureus […] 12 assessed as bacterial growth inhibition incubated for 18 to 24 hrs by broth microdilution method; assay type: functional; details: time 18-24 hrs; outline: as §2
Acinetobacter baumannii = assay: Antibacterial activity against Acinetobacter baumannii BAA-1605 assessed as bacterial growth inhibition incubated for 18 to 24 hrs by broth microdilution method; assay type: functional; details: time 18-24 hrs; outline: as §1
Staphylococcus aureus [6] = assay: Antibacterial activity against methicillin sensitive Staphylococcus aureus ATCC 29213 assessed as bacterial growth inhibition incubated for 18 to 24 hrs by broth microdilution method; assay type: functional; details: time 18-24 hrs; outline: as §2
Pseudomonas aeruginosa = assay: Antibacterial activity against Pseudomonas aeruginosa ATCC 27853 assessed as bacterial growth inhibition incubated for 18 to 24 hrs by broth microdilution method; assay type: functional; details: time 18-24 hrs; outline: as §1
Staphylococcus aureus [7] = assay: Antibacterial activity against methicillin resistant Staphylococcus aureus NRS 193 assessed as bacterial growth inhibition incubated for 18 to 24 hrs by broth microdilution method; assay type: functional; details: time 18-24 hrs; outline: as §2
Vero = assay: Cytotoxicity against African green monkey Vero cells assessed as cell viability incubated for 72 hrs by MTT assay; assay type: toxicity, cell-based; details: chlorocebus sabaeus
Outline: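 MTT assay on Vero cells, ~10^3 cells/well, 37 °C, 5% CO2. Compound was added at 24 h (100-12.5 μg/mL) for 72 h, then MTT for 4 h at 37 °C. Formazan was dissolved in DMSO and read at 540 nm. CC50 was the lowest concentration giving 50% viability loss. Doxorubicin positive control; triplicate.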

Staphylococcus aureus [8] = assay: Antibacterial activity against methicillin resistant Staphylococcus aureus NRS 198 assessed as bacterial growth inhibition incubated for 18 to 24 hrs by broth microdilution method; assay type: functional; details: time 18-24 hrs; outline: as §2
Klebsiella pneumoniae = assay: Antibacterial activity against Klebsiella pneumoniae BAA 1705 assessed as bacterial growth inhibition incubated for 18 to 24 hrs by broth microdilution method; assay type: functional; details: time 18-24 hrs; outline: as §1
Staphylococcus aureus [9] = assay: Antibacterial activity against methicillin resistant Staphylococcus aureus NRS 194 assessed as bacterial growth inhibition incubated for 18 to 24 hrs by broth microdilution method; assay type: functional; details: time 18-24 hrs; outline: as §2
Staphylococcus aureus [10] = assay: Antibacterial activity against methicillin resistant Staphylococcus aureus NRS 191 assessed as bacterial growth inhibition incubated for 18 to 24 hrs by broth microdilution method; assay type: functional; details: time 18-24 hrs; outline: as §2
Staphylococcus aureus [11] = assay: Antibacterial activity against methicillin resistant Staphylococcus aureus NRS 119 assessed as bacterial growth inhibition incubated for 18 to 24 hrs by broth microdilution method; assay type: functional; details: time 18-24 hrs; outline: as §2
Staphylococcus aureus [12] = assay: Antibacterial activity against methicillin resistant Staphylococcus aureus NRS 186 assessed as bacterial growth inhibition incubated for 18 to 24 hrs by broth microdilution method; assay type: functional; details: time 18-24 hrs; outline: as §2
Escherichia coli = assay: Antibacterial activity against Escherichia coli ATCC 25922 assessed as bacterial growth inhibition incubated for 18 to 24 hrs by broth microdilution method; assay type: functional; details: time 18-24 hrs; outline: as §1
[13] = Selectivity ratio of CC50 for African green monkey Vero cells to MIC against Staphylococcus aureus ATCC 29213; assay type: toxicity, cell-based
Staphylococcus aureus [14] = assay: Antibacterial activity against methicillin resistant Staphylococcus aureus NRS 192 assessed as bacterial growth inhibition incubated for 18 to 24 hrs by broth microdilution method; assay type: functional; details: time 18-24 hrs; outline: as §2
[15] = Staphylococcus aureus, ATCC 29213, read-out: MIC

Row | Compound | MIC (Staphylococcus aureus [2]) [µg/mL] | MIC (Staphylococcus aureus [1]; [15]) [µg/mL] | MIC (Acinetobacter baumannii) [µg/mL] | MIC (Pseudomonas aeruginosa) [µg/mL] | MIC (Klebsiella pneumoniae) [µg/mL] | MIC (Escherichia coli) [µg/mL] | selectivity ratio [13] | other results
1 | GENTAMICIN | 0.25 | – | – | – | – | – | – | MIC (Staphylococcus aureus [1]): 0.25 µg/mL
2 | CN(C)c1ccc(O)c2c1C[C@H]1C[C@H]3[C@H](N(C)C)C(O)=C(C(N)=O)C(=O)[C@@]3(O)C(O)=C1C2=O [MINOCYCLINE] | 0.125 | 0.125 (≈ 0.273 µM) | – | – | – | – | – | –
3 | CCN1C(=O)[C@@]2(CN(C)C3(c4cc(OC)ccc4-n4c3nc3ccccc3c4=O)C2(C#N)C#N)c2ccccc21 (some centres undefined) | – | 0.125 (≈ 0.236 µM) | > 64 | > 64 | > 64 | > 64 | > 80 | MIC (Staphylococcus aureus [3]): 0.5 µg/mL (≈ 0.946 µM); MIC (Staphylococcus aureus [4]): 0.25 µg/mL (≈ 0.473 µM); MIC (Staphylococcus aureus [5]): 8 µg/mL (≈ 15.1 µM); MIC (Staphylococcus aureus [6]): 0.5 µg/mL (≈ 0.946 µM); MIC (Staphylococcus aureus [7]): 0.5 µg/mL (≈ 0.946 µM); Activity (Vero): Non-Toxic; MIC (Staphylococcus aureus [8]): 0.5 µg/mL (≈ 0.946 µM); MIC (Staphylococcus aureus [9]): 0.5 µg/mL (≈ 0.946 µM); MIC (Staphylococcus aureus [10]): 0.25 µg/mL (≈ 0.473 µM); MIC (Staphylococcus aureus [11]): 0.25 µg/mL (≈ 0.473 µM); MIC (Staphylococcus aureus [12]): 0.5 µg/mL (≈ 0.946 µM); MIC (Staphylococcus aureus [14]): 0.5 µg/mL (≈ 0.946 µM)
4 | CCN1C(=O)[C@@]2(CN(C)C3(c4cc([N+](=O)[O-])ccc4-n4c3nc3ccccc3c4=O)C2(C#N)C#N)c2ccccc21 (some centres undefined) | – | 0.25 (≈ 0.46 µM) | > 64 | > 64 | > 64 | > 64 | < 10 | –
5 | CCN1C(=O)[C@]2(c3ccccc31)C(C(=O)NCC(=O)O)NC1(c3cc(Cl)ccc3-n3c1nc1ccccc1c3=O)C2(C#N)C#N (some centres undefined) | – | 1 (≈ 1.61 µM) | > 64 | > 64 | > 64 | > 64 | 10 | –
6 | CCCCCCCCCC(=O)N[C@@H](Cc1c[nH]c2ccccc12)C(=O)N[C@H](CC(N)=O)C(=O)N[C@@H](CC(=O)O)C(=O)N[C@@H]1C(=O)NCC(=O)N[C@@H](CCCN)C(=O)N[C@@H](CC(=O)O)C(=O)N[C@H](C)C(=O)N[C@@H](CC(=O)O)C(=O)NCC(=O)N[C@H](CO)C(=O)N[C@@H]([C@H](C)CC(=O)O)C(=O)N[C@@H](CC(=O)c2ccccc2N)C(=O)O[C@@H]1C | 1 | 1 (≈ 0.617 µM) | – | – | – | – | – | –
7 | CCN1C(=O)[C@@]2(CN(C)C3(c4cc(Cl)ccc4-n4c3nc3ccccc3c4=O)C2(C#N)C#N)c2ccccc21 (some centres undefined) | – | 0.125 (≈ 0.235 µM) | > 64 | > 64 | > 64 | > 64 | > 80 | MIC (Staphylococcus aureus [3]): 0.25 µg/mL (≈ 0.469 µM); MIC (Staphylococcus aureus [4]): 0.25 µg/mL (≈ 0.469 µM); MIC (Staphylococcus aureus [5]): 0.25 µg/mL (≈ 0.469 µM); MIC (Staphylococcus aureus [6]): 0.25 µg/mL (≈ 0.469 µM); MIC (Staphylococcus aureus [7]): 0.25 µg/mL (≈ 0.469 µM); Activity (Vero): Non-Toxic; MIC (Staphylococcus aureus [8]): 0.25 µg/mL (≈ 0.469 µM); MIC (Staphylococcus aureus [9]): 0.5 µg/mL (≈ 0.938 µM); MIC (Staphylococcus aureus [10]): 0.063 µg/mL (≈ 0.118 µM); MIC (Staphylococcus aureus [11]): 0.125 µg/mL (≈ 0.235 µM); MIC (Staphylococcus aureus [12]): 0.125 µg/mL (≈ 0.235 µM); MIC (Staphylococcus aureus [14]): 0.25 µg/mL (≈ 0.469 µM)
8 | CN1C(=O)[C@@]2(CN(C)C3(c4ccccc4-n4c3nc3ccccc3c4=O)C2(C#N)C#N)c2ccccc21 (some centres undefined) | – | 8 (≈ 16.5 µM) | > 64 | > 64 | > 64 | > 64 | – | –
9 | CCN1C(=O)[C@]2(c3ccccc31)C1CCCN1C1(c3ccccc3-n3c1nc1ccccc1c3=O)C2(C#N)C#N (some centres undefined) | – | 0.25 (≈ 0.477 µM) | > 64 | > 64 | > 64 | > 64 | – | –
10 | CCN1C(=O)[C@@]2(CN(C)C3(c4cc(I)ccc4-n4c3nc3ccccc3c4=O)C2(C#N)C#N)c2ccccc21 (some centres undefined) | – | 0.25 (≈ 0.4 µM) | > 64 | > 64 | > 64 | > 64 | – | –
